# Unmarked numbers belong to inactive results.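 How the source made its calls: active means cytochrome c release activity at 50 µM, scaled between control wells and rounded, of 10% or more; inactive means the rest.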
# Assay: cytochrome c release from parental CHL-1 mitochondria, counter-screen for A1 inhibitor project, biochemical, CHL-1 wild type, cytochrome c ELISA, dry powder (AID 504407)
# Conditions: CHL-1 isolated mitochondria, at 50 µM, stronger effect = higher value
# In short: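 Material: isolated mitochondria from wild-type CHL-1 cells. Medium: AT buffer, 80 mM KCl. Incubation: 30 min compound treatment, 30 °C. Technique: ELISA absorbance at 450 nm, 540 nm corrected. Measure: released cytochrome c in supernatant. Benchmarks: DMSO-treated negative controls, tBid-treated positive controls.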
smiles,measurement,value
Cn1c(=O)c([N+](=O)[O-])c(Cl)c2ccccc21,cytochrome c release activity,0.1%

# Reference: PubChem BioAssay AID504407 (Broad Institute, 2011)
